# Results published in ChEMBL document CHEMBL3098006, “Preparation of 8-hydroxyquinoline derivatives as potential antibiotics against Staphylococcus aureus” (Bioorg Med Chem Lett, 2014).
# Assays:
# Staphylococcus aureus [1] = test: Antibacterial activity against Staphylococcus aureus assessed as growth inhibition after 24 hrs by broth dilution method; format: functional
# Summary of the method: (§1)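 Serial broth dilution in 96-well microtitre plate, compounds from 50 µg/mL top concentration (stocks 50 mg/mL in DMSO); methicillin positive control for S. aureus (from 50 µg/mL), […]. Incubation 37 °C, 24 h; MIC taken as lowest concentration giving complete growth inhibition.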
# Escherichia coli = test: Antibacterial activity against Escherichia coli assessed as growth inhibition after 24 hrs by broth dilution method; format: functional; summary of the method: as §1
# [2] = Cytotoxicity against human NE3 cells assessed as cell shrinkage after 24 hrs by SRB assay; format: cell-based
# Summary of the method: (§2)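 HaCaT keratinocytes and NE3 normal esophageal cells trypsinised, washed, resuspended at about 1×10^5 cells/mL, seeded in 96-well plates 24 h, then exposed 24 h to compounds from 50 µg/mL; doxorubicin 4 µg/mL positive control, 0.1% DMSO vehicle. SRB staining after TCA fixation, absorbance 575 nm; three independent experiments in triplicate, mean ± SD.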
# HaCaT = test: Cytotoxicity against human HaCaT cells assessed as cell shrinkage after 24 hrs by SRB assay; format: cell-based; summary of the method: as §2
# Staphylococcus aureus [3] = test: Antibacterial activity against Staphylococcus aureus assessed as growth inhibition at 15 ug/mL after 24 hrs; format: functional; details: read-out: IZ
# Summary of the method: (§3)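 Agar well diffusion: S. aureus diluted in broth, plated on nutrient agar, wells punched with sterile pipette and loaded with compound (amount per well as in line) or methicillin positive control. Incubation 37 °C, 24 h; inhibition zone recorded as radius in mm, mean ± SD of three results.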
# Staphylococcus aureus [4] = test: Antibacterial activity against Staphylococcus aureus assessed as growth inhibition at 50 ug/mL after 24 hrs; format: functional; summary of the method: as §3
# Staphylococcus aureus [5] = test: Antibacterial activity against Staphylococcus aureus assessed as growth inhibition at 5 ug/mL after 24 hrs; format: functional; details: read-out: IZ; summary of the method: as §3
Structure (SMILES),MIC (Staphylococcus aureus [1]) [µg/mL],MIC (Escherichia coli) [µg/mL],IC50 [2] [µg/mL],IC50 (HaCaT) [µg/mL],other results
Cc1ccc2cccc(OCCN3CCCCC3)c2n1,> 50,> 50,–,–,–
COc1cccc2ccc(C)nc12,> 50,> 50,–,–,–
Cc1ccc2c(Br)cc(Br)c(O)c2n1 [BROQUINALDOL],6.25,> 50,18.6,22.5,zone of inhibition at 15 µg/mL (Staphylococcus aureus [3]): 7.43 mm
CCCCOc1cccc2ccc(C)nc12,> 50,> 50,–,–,–
Cc1ccc2cccc(OCc3ccccc3)c2n1,> 50,> 50,–,–,–
CC1(C)S[C@@H]2[C@H](NC(=O)[C@H](N)c3ccccc3)C(=O)N2[C@H]1C(=O)O [AMPICILLIN],–,7.5,–,–,–
CCOc1cccc2ccc(C)nc12,> 50,> 50,–,–,–
COc1cccc2c1C(=O)c1c(O)c3c(c(O)c1C2=O)C[C@@](O)(C(=O)CO)C[C@@H]3O[C@H]1C[C@H](N)[C@H](O)[C@H](C)O1 [DOXORUBICIN],–,–,1.89,3.26,–
Cl.O=Cc1ccc2cccc(O)c2n1,50,> 50,18.1,22.5,"zone of inhibition at 50 µg/mL (Staphylococcus aureus [4]; Staphylococcus aureus, 24 h, read-out: IZ): 4.4 mm"
O=Cc1ccc2cccc(O)c2n1,50,> 50,16.1,19.1,inhibition zone (IZ) (Staphylococcus aureus [4]): 7.5 mm
COc1cccc(OC)c1C(=O)N[C@@H]1C(=O)N2[C@@H]1SC(C)(C)[C@@H]2C(=O)O [METHICILLIN],3.12,–,–,–,zone of inhibition at 5 µg/mL (Staphylococcus aureus [5]): 10.8 mm
